# Screening results (PubChem BioAssay)
# PG9 Ab binder: binders of HIV-1 gp120 antibody PG9, primary screen, biochemical, TR-FRET. TR-FRET gp120-PG9 antibody binding. inhibition, % at 6.7 µM. hit rate 0.43% among 360,000. AID 624416, 2012; in the data active = inhibition above about 8.5%
# NR2E3 ag-1: NR2E3 agonists in two-hybrid cells, primary screen, cell-based, luminescence, CHO-S, Gal4-NCOR/VP16-NR2E3 | luciferase | AID 602229, 2012 | hit rate 0.35% among 360,000 | inhibition of corepressor binding, % at 3.98 µM | Photoreceptor-specific nuclear receptor (Homo sapiens), Q9Y5X4;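 active = inhibition above the mean of all tested compounds plus 3 SD, cut at about 70% in these data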;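 also: higher means lower luciferase signal from less NR2E3 corepressor binding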
# Target sequence (Q9Y5X4 whole entry, looked up, the tested form may be a part): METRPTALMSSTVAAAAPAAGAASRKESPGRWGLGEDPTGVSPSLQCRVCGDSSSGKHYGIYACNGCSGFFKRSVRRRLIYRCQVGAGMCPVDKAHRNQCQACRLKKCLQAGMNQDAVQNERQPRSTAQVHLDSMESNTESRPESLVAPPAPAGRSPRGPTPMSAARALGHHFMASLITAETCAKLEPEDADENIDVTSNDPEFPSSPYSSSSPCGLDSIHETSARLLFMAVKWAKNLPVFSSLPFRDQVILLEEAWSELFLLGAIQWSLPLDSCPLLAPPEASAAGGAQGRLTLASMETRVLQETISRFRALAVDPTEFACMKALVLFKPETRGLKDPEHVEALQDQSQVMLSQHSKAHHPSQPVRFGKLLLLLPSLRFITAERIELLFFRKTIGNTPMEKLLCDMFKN
# NR2E3 ag-2: inhibitors of NR2E3-RetCOR corepressor binding, primary screen, NR2E3 agonist project, biochemical, TR-FRET, GST-NR2E3, biotin-RetCOR; Photoreceptor-specific nuclear receptor (Homo sapiens), Q9Y5X4; inhibition of corepressor binding, % at 4.78 µM; 1536-well; AID 2300, 2010; hit rate 0.12% among 320,000;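 active = percent inhibition above the cutoff of mean plus 3 SD of all tested compounds, set per screening campaign, cut at about 20% in these data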
#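 Test system: GST-NR2E3 and biotin-RetCOR proteins | Quantity: 1.35 nM GST-tagged NR2E3 final | Medium: Tris pH 7.5 | Also added: 7 nM biotin-RetCOR | Dosing: Compound at 4.8 µM, single dose | Timing: 5 h at 4 °C | Detection: Time-resolved FRET | Read-out basis: Percent inhibition | Benchmarks: Biotin wells as high control, 0.6% DMSO wells as low control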
# NR1D1 modulator: modulators of Rev-erb alpha DNA binding, primary screen, biochemical, FITC-DNA, fluorescence polarization, uHTS; Nuclear receptor subfamily 1 group D member 1 (Homo sapiens), P20393; hit rate 0.79% among 370,000; activity, % at 10 µM; Rev-erbα–FITC-DNA binding, 90 min; AID 1259318, 2017;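 active = activity above about 14%, limit read from the data; passing the limit was not always enough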
# PG9 bind confirm: binders of anti-gp120 antibody PG9, confirmation, biochemical, TR-FRET. AID 651571, 2012. inhibition, % at 6.7 µM. TR-FRET PG9 antibody binding. hit rate 90% among 1,500. shares compounds with PG9 Ab binder; in the data active = inhibition above about 9%
# PGV04 counter: binders of control antibody PGV04, counter-screen for PG9 antibody binder project, biochemical, TR-FRET, distinct HIV envelope site. hit rate 95% among 1,500. TR-FRET PGV04 antibody-gp120 binding. shares compounds with PG9 Ab binder. inhibition, % at 6.7 µM; in the data active = inhibition above about 9.5%
# PG9 binder DR: small-molecule binders of antibody PG9, dose response, biochemical, TR-FRET, HIV-1 gp120 antibody. shares compounds with PG9 Ab binder. TR-FRET PG9 antibody-gp120 binding inhibition. IC50, µM. 95 tested, under 10 active. AID 651848, 2012; in the data active = IC50 below about 10 µM
# PGV04 DR counter: binders of control antibody PGV04, dose response, counter-screen for PG9 antibody binder project, biochemical, TR-FRET, distinct HIV envelope site; shares compounds with PG9 Ab binder; TR-FRET binding to control antibody PGV04; IC50, µM; hit rate 20% among 95; AID 651937, 2012
# PG126 binding DR: binders of control antibody PG126, dose response, counter-screen for PG9 antibody binder project, biochemical, TR-FRET, distinct HIV envelope site; shares compounds with PG9 Ab binder; TR-FRET binding to antibody PG126, counterscreen; IC50, µM; hit rate 20% among 95
# Rev-erbA confirm: modulators of Rev-erb alpha DNA binding, confirmation, biochemical, FITC-DNA, fluorescence polarization, single point | shares compounds with NR1D1 modulator | 90 min | activation, % at 25 µM | hit rate 61% among 3,000;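 active = activation at or above a set limit, or at least 3 SD above the negative control mean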
# RORg DNA counter: modulation of RORgamma DNA binding, dose response, counter-screen for Rev-erb alpha modulator project, biochemical, fluorescence polarization, FITC-DNA | IC50, µM | purified RORgamma protein-FITC-DNA binding | hit rate 8% among 910 | AID 1259320, 2017 | shares compounds with NR1D1 modulator;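 active = Compounds whose fitted half-maximal concentration for disrupting protein-DNA binding is below 10 micromolar; the record names Rev-erb in its text, so the target is in doubt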
# Hits are given with their value; . = inactive; / = not tested or not shown. An excerpt weighted towards active compounds, which were near 1.4% of everything screened. Rule as the data show it, unless noted: active = IC50 below about 9 µM; inactive = the rest.
SMILES,PG9 Ab binder,NR2E3 ag-1,NR2E3 ag-2,NR1D1 modulator,PG9 bind confirm,PGV04 counter,Rev-erbA confirm,others
COC(=O)c1ccc2nc(NC(=O)CCS(=O)(=O)c3ccccc3)sc2c1,15,.,.,43,25,36,18,
CCC(C(=O)NC1CCCC1)N(C(=O)c1snc(C(N)=O)c1N)c1ccc(OC)cc1 (centres undefined),34,.,.,18,15,41,.,
CC(=O)c1ccc(Nc2ncnc3ccc(Br)cc23)cc1,11,.,/,121,20,56,119,RORg DNA counter=.
C=CCn1c(SCc2nc3ccccc3c(=O)[nH]2)nc2scc(C3CC3)c2c1=O,14.7,.,.,25.8,16.9,28.8,22.1,
COC1CCN(C(=O)C2CCC(=O)N(C3CCCCCC3)C2)CC1 (centres undefined),.,.,.,.,/,/,/,
COc1ccc(NC(=S)Nc2ccc3nc(C)c(C)nc3c2)cc1,.,.,.,.,/,/,/,
COc1ccc(-n2c(SCC(=O)Nc3cc(C)on3)nc3c([nH]c4ccccc43)c2=O)cc1,56.6,.,.,82.9,43.5,49.7,67.4,RORg DNA counter=.
COc1cccc(NC(=O)CSc2ncnc3c2oc2ccccc23)c1,69,.,.,685,75,93,749,RORg DNA counter=.
COc1cc(C=NNC(=S)Nc2ccc(S(=O)(=O)N3CCCCC3)cc2)cc(OC)c1OC,.,.,/,.,/,/,/,
Cn1c(=O)c(Sc2ccccc2)c(O)c2ccccc21,.,.,.,.,/,/,/,
Cc1cccc2cc(C#N)c(SCC(=O)NCc3cccs3)nc12,42.5,.,.,86.6,49.7,74.8,60.8,RORg DNA counter=.
Cc1cc(-n2c(SCC(=O)NCc3cccs3)nc3n[nH]c(C)c3c2=N)ccc1Cl,38,.,.,43,33,44,28,
O=C(CSc1nc2ncc(Cl)cc2[nH]1)c1c[nH]c2ccccc12,35,.,.,23,35,51,23,
Cc1nnc(SCC(=O)N2CCN(S(=O)(=O)c3ccc(Cl)cc3)CC2)n(N)c1=O,.,.,.,.,/,/,/,
CCCCc1cc(=O)oc2cc(OC(C)C(=O)NCc3ccccn3)c(Cl)cc12 (centres undefined),.,.,.,.,/,/,/,
COc1ccc(-c2cc(-c3ccccc3)c(C#N)c(SCC(=O)Nc3ncc(C)s3)n2)cc1,27,.,.,26,.,10,42,RORg DNA counter=.
C=CCn1c(NC(=O)c2ccc(C)cc2)nc2ccccc21,40,.,.,27,26,40,.,
COc1ccc(N(C)C(=O)Nc2ccc3nsnc3c2)cc1,.,.,/,.,/,/,/,
Fc1cccc2sc(Nc3nc4c(F)cccc4s3)nc12,23,.,.,68,24,38,58,RORg DNA counter=.
COC(=O)c1sc(NC(=O)COc2c(C)cccc2C)nc1C,.,.,.,.,/,/,/,
O=C(c1cccc([N+](=O)[O-])c1)N1CCN(c2ccccn2)CC1,.,.,.,.,/,/,/,
CC(=O)Nc1ccc(NS(=O)(=O)c2ccc(-c3cnc(C4CC4)o3)cc2)cc1,.,.,.,.,/,/,/,
CCN(CCCNC(=O)CNC(=O)c1nn(-c2ccc(OC)c(OC)c2)c(=O)c2ccccc12)c1ccccc1,.,.,.,.,/,/,/,
CCOC(=O)c1sc(=NC(=O)c2ccc(C)cc2)n(C)c1C,21.5,.,.,20.1,21.8,52.5,.,
COC(=O)c1c(NC(C)=O)sc(C(=O)Nc2ccccc2F)c1C,31,.,.,26,36,45,21,
SMILES,PG9 Ab binder,NR2E3 ag-1,NR2E3 ag-2,NR1D1 modulator,PG9 bind confirm,PGV04 counter,Rev-erbA confirm,others
CC(=O)Nc1ccc(C(=O)CSc2cc(C)c3cccc(C)c3n2)cc1,17.2,.,.,37.5,22.8,47.8,30.1,
COC(=O)c1sc(NC(=O)c2c(OC)cccc2OC)c(C#N)c1C,14.2,.,.,26.5,19.9,28.8,28.9,
Cc1ccc(C(=O)/C=C/c2c[nH]c3ccccc23)cc1,.,.,.,.,/,/,/,
CCOc1ccc(-n2c(SCC(=O)Nc3ccc(Br)cc3)nc3n[nH]c(C)c3c2=N)cc1,.,.,.,.,/,/,/,
O=C(Nc1ccccc1)OC1CC2CC1[C@H]1CCCCN1[C@H]2Cc1ccccc1 (some centres undefined),/,/,/,.,/,/,/,
Cn1c(SCC(=O)Nc2ccccc2)nc2c([nH]c3ccccc32)c1=O,8.8,.,.,21.0,.,13.8,16.0,
Cc1ccc(C(=O)OCc2cc3ccccc3[nH]c2=O)cc1,15,.,.,23,24,31,17,
Cc1ccc(CSc2nc3ccncc3n2CC(=O)Nc2cc(C)cc(C)c2)cc1,24.9,.,.,80.7,32.2,49.5,34.1,RORg DNA counter=0.258
CC1=C(C(=O)N(C(C)C)C(C)C)CC(CC(=O)NCCCCc2ccccc2)C(=O)N1Cc1ccc(C(C)(C)C)cc1 (centres undefined),.,.,/,.,/,/,/,
Cc1ccc(-n2c(=O)[nH]cc(C(=O)N3CCc4ccccc43)c2=O)cc1C,.,.,.,.,/,/,/,
CC(C)C(=O)Nc1c(-c2ccccc2Cl)c(=O)c2ccccc2n1C,.,.,/,.,/,/,/,
C=CCc1ccc(OCCCCN2CC(C)CC(C)C2)c(OC)c1 (centres undefined),.,.,.,.,/,/,/,
CCOc1ccc(OCC)c(NC(=O)c2[nH]c(C)c(C(C)=O)c2C)c1,16,.,.,59,11,.,52,PG9 binder DR=.;PGV04 DR counter=3.6;PG126 binding DR=3.9;RORg DNA counter=.
CC1(C)Cc2c(C#N)c(SCc3ccccc3)nc(N3CCOCC3)c2CO1,.,.,.,.,/,/,/,
